Shown are actives, neighbours in structure and some others; about 5.5% of the full set was active somewhere.
Yeast life ext: compounds extending yeast replicative lifespan, primary screen, S. cerevisiae, OD615; S. cerevisiae growth with nicotinamide; deaD strain in restrictive glucose medium; inhibition of the nicotinamide effect, % at 10 µM; 130,000 tested, 0.68% active;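 active = inhibition above a set limit, placed 3 SD over the median of all compounds, cut at about 26% in these data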;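 note: 0% = nicotinamide-treated wells and 100% = cells grown without nicotinamide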
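Measured by: optical density (absorbance) at 615 nm; System: modified budding yeast, DeaD strain; Medium: restrictive CSMM-D dextrose medium; Timing: 4 h preincubation then 48 h treatment at 30 °C.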
BB579 growth dn: growth inhibitors of yeast BB579 in restrictive medium, primary screen, yeast lifespan-shortening project, S. cerevisiae. OD615, 48 h. inhibition, % at 10 µM. 140,000 tested, 0.51% active. AID 804, 2007;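 active = inhibition above a set limit, 3 SD over the mean compound inhibition, cut at about 44% in these data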
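test system = yeast BB579 (DeaD) | buffer or medium = restrictive CSMM-D medium | doses = single compound dose of 10 µM, 0.25% DMSO final | times = 4 h preincubation and 48 h exposure at 30 °C | technique = culture absorbance at 615 nm | benchmarks = amphotericin B 10 µg/mL, positive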
WT yeast gro inh: growth inhibition of WT strain, primary screen, mitochondrial fusion inhibitor project, WT and mutant strains, chemical genetic. inhibition, % at 10 µM. AID 1362, 2008. mitochondrial fusion phenotypic screen. 190,000 tested, 2.1% active; in the data active = inhibition above about 58%; tested in S. cerevisiae
RAM network inh: inhibitors of the yeast RAM network, primary screen, dse1pr::URA3 reporter, 5-FOA selection | S. cerevisiae dse1pr::URA3 reporter, 5-FOA growth OD615, 2 d; analog-sensitive cbk1-as2 kinase mutant strain | inhibition, % at 50 µM | 190,000 tested, 1.8% active | AID 868, 2007;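 active = inhibition above a set limit, 3 SD over mean compound inhibition, cut at about 8.4% in these data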;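 note: 0% = DMSO-only wells with no growth and 100% = 10 µM 1-NA-PP1 full growth; inhibition rescues growth on 5-FOA so higher OD means more RAM inhibition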
Cl transport mod: KCC2 cotransporter modulators, thallium flux, primary screen, cell-based, HEK293 KCC2, FluoZin-2 fluorescence, MLSMR; Solute carrier family 12 member 5 (Homo sapiens), Q9H2X9; KCC2 cells, thallium flux FluoZin-2 fluorescence; B-score of Tl+ flux slope (higher = more flux/activation; lower = inhibition) at 10 µM; 190,000 tested, 2.2% active; AID 1456, 2008;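 active = thallium flux slope and its plate-corrected score both differing from the plate sample mean at a set confidence after two filtering rounds, in either direction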;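 note: slope of fluorescence scaled to starting intensity during 10 to 20 s after thallium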
Target sequence (Q9H2X9 whole entry, looked up): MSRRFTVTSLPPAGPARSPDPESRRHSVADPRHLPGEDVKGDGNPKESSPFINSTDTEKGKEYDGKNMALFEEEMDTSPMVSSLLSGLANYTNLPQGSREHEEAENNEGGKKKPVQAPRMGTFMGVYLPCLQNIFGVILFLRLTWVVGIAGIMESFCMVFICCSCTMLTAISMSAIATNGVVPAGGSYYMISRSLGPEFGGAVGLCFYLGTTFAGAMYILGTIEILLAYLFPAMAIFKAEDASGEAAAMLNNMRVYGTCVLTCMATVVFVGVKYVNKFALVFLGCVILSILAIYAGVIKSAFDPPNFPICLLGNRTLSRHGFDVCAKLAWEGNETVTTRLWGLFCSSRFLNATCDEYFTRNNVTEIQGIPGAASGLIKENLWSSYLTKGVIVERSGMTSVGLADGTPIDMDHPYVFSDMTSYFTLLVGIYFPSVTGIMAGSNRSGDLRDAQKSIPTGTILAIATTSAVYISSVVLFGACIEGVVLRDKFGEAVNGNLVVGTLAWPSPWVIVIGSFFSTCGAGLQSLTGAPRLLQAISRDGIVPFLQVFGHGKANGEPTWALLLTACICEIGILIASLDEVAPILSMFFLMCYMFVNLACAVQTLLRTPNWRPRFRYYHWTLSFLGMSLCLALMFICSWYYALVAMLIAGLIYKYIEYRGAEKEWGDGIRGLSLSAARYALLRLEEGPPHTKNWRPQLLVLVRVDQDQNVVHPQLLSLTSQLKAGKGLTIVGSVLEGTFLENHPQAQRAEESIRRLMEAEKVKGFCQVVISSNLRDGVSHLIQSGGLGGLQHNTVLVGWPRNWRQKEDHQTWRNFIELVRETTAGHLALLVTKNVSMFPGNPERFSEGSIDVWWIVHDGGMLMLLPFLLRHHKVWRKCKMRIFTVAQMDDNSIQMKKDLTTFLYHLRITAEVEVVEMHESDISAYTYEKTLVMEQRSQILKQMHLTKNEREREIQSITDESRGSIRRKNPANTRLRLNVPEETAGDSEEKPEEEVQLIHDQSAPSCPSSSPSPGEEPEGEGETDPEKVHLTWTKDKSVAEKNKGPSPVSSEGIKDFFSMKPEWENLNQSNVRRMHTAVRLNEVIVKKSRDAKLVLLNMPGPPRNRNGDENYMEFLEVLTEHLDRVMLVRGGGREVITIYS
* hit, by the source's call; · = no result given.

SMILES	Yeast life ext	BB579 growth dn	WT yeast gro inh	RAM network inh	Cl transport mod
CCOc1cc(/C=C\[N+](=O)[O-])ccc1OCC(=O)Nc1ccccc1C	92*	-42	-8	0	·
Cc1n[nH]c(=S)n1-c1ccc(Cl)cc1	·	·	-7	2	·
Cc1ccc(Nc2ncccc2C(=O)NCc2cccs2)c(C)c1	-8	-18	67*	2	-0.45
CCOC(=O)COc1ccc(C2CC(C)=NN2c2ccccc2)cc1 (configuration not stated)	·	·	-16	-1	-0.98
O/N=C1\CCCc2ccc(Cl)cc21	-9	-29	-2	0	-0.23
Cc1onc(-c2ccccc2)c1C(=O)NC(=S)NNC(=O)c1ccc(O)cc1O	0	80*	28	1	-1.2
O=C(NNc1ncc(C(F)(F)F)cc1Cl)c1c(Cl)cccc1Cl	-5	-25	-1	1	3.8*
CCOc1ccc2nc(/N=C/c3c(C)[nH]n(-c4ccccc4)c3=O)sc2c1	0	-21	1	2	77*
CC(=O)Oc1ccc2c(=O)c(N3C(=O)c4ccccc4C3=O)c(C)oc2c1	28*	-39	-36	1	-0.21
COc1ccc(C(=O)NCC(=O)OCc2ccc([N+](=O)[O-])cc2)cc1	·	·	12	1	-0.62
CC1CCCN(c2ccc([N+](=O)[O-])cc2C(=O)c2ccccc2)C1 (configuration not stated)	16	-27	40	9.6*	-0.044
Cc1cccc(/C=C/c2nc3ccccc3c(=O)[nH]2)c1	·	·	-4	2	·
O=C(CSc1nnc(-c2ccccc2Br)o1)Nc1cccc2ccccc12	-3	-33	-5	5	1.3
CCOC(=O)C1=C(C)N=c2s/c(=C/c3ccco3)c(=O)n2C1c1cccc(OC)c1 (configuration not stated)	1	-40	-30	9.5*	-0.85
COc1cc(-c2nnc(SCC(=O)OC3CCCCC3)o2)cc(OC)c1OC	-11	-54	8	9.0*	-0.0089
Brc1ccc(NCc2cccc3ccccc23)nc1	-9	-29	18	2	·
CC(=O)NC1=NN(C(C)=O)C(c2ccco2)S1 (configuration not stated)	·	·	·	·	-0.015
C(=N\Nc1nc(Nc2ccccc2)nc(N2CCCCC2)n1)/c1ccco1	·	·	69*	-2	·
COc1cccc(NC(=O)Nc2ccc(Br)cn2)c1	·	·	·	·	0.012
COc1ccc(C(=O)Nc2nnc(-c3ccccc3)o2)cc1OC	-3	-27	-2	8	·
Cn1ncc2cc(NC(=S)NC(=O)c3ccccc3)ccc21	-18	-50	22	-2	4.2*
CC(C)c1cc(C(F)(F)F)n2nc(C(=O)Nc3ccc(-n4cnnn4)cc3)cc2n1	·	·	·	·	0.31
C=CCSC1=N/C(=C\c2sccc2C)C(=O)S1	-20	-62	2	9.4*	1.4
COC(=O)C1CCN(C(=O)/C=C/c2ccccc2)CC1	-3	-25	-12	1	-0.023
COc1ccc(/C=N/Nc2snc(SC)c2C#N)cc1OC	-24	-40	6	3	-0.25
SMILES	Yeast life ext	BB579 growth dn	WT yeast gro inh	RAM network inh	Cl transport mod
COc1ccccc1NC(=S)NNC(=O)c1c(Cl)c(C)nn1C	-15	-43	65*	5	0.06
C/C(=N\Nc1nc2c(s1)CCCC2)c1ccccc1	-19	63*	43	0	0.28
COc1ccc(/C=N/Nc2ccc(C(F)(F)F)cc2[N+](=O)[O-])cc1O	2	-59	13	10*	-0.31
S=c1[nH]nc(-c2ccc3ccccc3n2)n1-c1ccc2ncccc2c1	-5	0	17	3	0.059
COc1ccc(/C=N/Nc2nc(Nc3ccccc3)nc(N3CCCC3)n2)cc1	·	·	20	2	0.11
CCN(CC)S(=O)(=O)c1cccc2c(N(C)C)cccc12	-4	-11	-10	-1	-1.7
O=C(Oc1cccc2cccnc12)c1ccco1	·	-12	-19	-2	·
CC(=O)Nc1ccc(S(=O)(=O)NCCSCc2ccc(Cl)cc2Cl)cc1	-22	-37	16	6	-1.9
CCOc1ccc(NS(=O)(=O)c2cc(NC(=O)c3cccc(C)c3)ccc2Cl)cc1	2	-27	13	6	-0.65
CC(C)N1CCN(Cc2ccc(Sc3nncn3C)o2)CC1CCO (configuration not stated)	·	·	·	·	-0.01
O=c1[nH]ncc(N2CCN(C(c3ccccc3)c3ccccc3)CC2)c1Cl	3	-13	69*	2	-0.22
Nc1nnc(SCC(=O)NN2C(=O)NC3(CCCCC3)C2=O)s1	3	-4	2	0	-0.0077
O=C(O)c1nnn(-c2cccc(C(F)(F)F)c2)c1-c1ccccc1	·	·	·	·	-0.04
CC(=O)Nc1cccc(-c2nnc(SCC(=O)n3c4c(c5ccccc53)CCCC4)n2C)c1	-8	-21	-9	2	-2.4
Cc1c(Cl)cccc1NC(=O)C(=O)NNC(=O)c1ccccc1F	·	·	19	0	89*
O=C(NC(=S)N(CCc1ccccc1)CCc1ccccc1)c1ccco1	9	-8	62	4	44*
COc1ccc(NC(=S)Nc2ccc(OCc3ccccc3)cc2)c(OC)c1	-7	-4	67*	7	-1.8
COc1ccc(N(C(=O)COc2cccc(C)c2)S(=O)(=O)c2ccc(C)cc2)cc1	19	-44	8	9.7*	0.48
O=C(CCN1C(=O)/C(=C\c2cccs2)SC1=S)NC1=NCCS1	-1	-29	76*	4	-0.41
Cc1cccnc1NC(=S)NCCc1ccccc1	·	·	61*	-1	-1.2
COc1cc(/C=N/NC(=O)COc2ccc(-n3cnnn3)cc2)ccc1OCC(N)=O	·	·	·	·	0.16

Bioassay records: PubChem BioAssay, several laboratories
